Source: PMC7508919 (Molecular Therapy Oncolytics, 2020)
“Also recorded” adds a separate entry of the source. Values belong to the substance of their own block, whether it stands above or below them.

What was measured:
[1] = system: MDA-MB-231 xenograft; test: MDA-MB-231 xenograft in nude mice; format: in vivo, nude BALB/c mice; conditions: MDA-MB-231 nude mice; i.p. daily, 25 days; n = 5–6 per group
In short: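 Female nude BALB/c mice, 4–6 weeks old, receive 7 × 10^6 MDA-MB-231-tomato cells in 100 μL PBS subcutaneously into the left axilla. Serially diluted test peptide or scrambled peptide is injected i.p. daily. Body weight and tumor size are recorded every 3 days, with volume = length × width² × 0.5, and IVIS bioluminescence is imaged twice weekly. Tumors are weighed at sacrifice; mean ± SD.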

[2] = system: MDA-MB-231 cells; test: Transwell invasion assay, MDA-MB-231; format: cell-based; conditions: Matrigel-coated Transwell, 48 h, Figure 4
In short: (§1)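 Cells (2 × 104) were seeded in serum-free medium with serially diluted test peptide or scrambled peptide into Matrigel-coated upper Transwell chambers. The lower chamber held 10% FBS medium as chemoattractant. Incubation ran 48 h at 37°C, 5% CO2. Non-invaded cells were removed. Invaded cells were methanol-fixed for 10 min, stained with hematoxylin for 30 min, and counted. Three independent experiments, mean ± SD.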

[3] = system: MDA-MB-231 cells; test: Cell-cycle distribution by flow cytometry; format: cell-based; conditions: 24, 48 or 72 h, PI staining, Figure 3C
In short: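 MDA-MB-231 cells (DMEM, 10% FBS, 37°C, 5% CO2) are treated with serially diluted test peptide for 24, 48 or 72 h. Cells are stained with propidium iodide for 30 min at room temperature in the dark. Flow cytometry gives the percentages in G0/G1, S and G2/M. Mean ± SD of three independent experiments; one-way ANOVA versus control phases.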

[4] = system: tumor tissue; test: TUNEL assay of tumor tissue; format: in vivo, nude BALB/c mice; conditions: Figure 6C
In short: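 Xenograft tumor tissue was fixed in 4% PFA overnight and paraffin-embedded. Apoptotic cells in sections were detected with a FragEL DNA fragmentation kit (TUNEL) and imaged at ×200. Tumors came from test peptide- or scrambled peptide-treated mice.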

[5] = system: PI3K/AKT pathway; test: Western blot of PI3K/AKT pathway; format: cell-based
[6] = system: GPR1; test: Calcium mobilization assay, GPR1-expressing cells; format: cell-based, human; conditions: Fluo-4 NW, Figure 2D
In short: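 HEK293 cells stably transfected with human GPR1 (pcDNA3.0 vector, G418 resistance), with empty-vector HEK293 as control, grown in DMEM with 10% FBS. […] Fluo-4 NW dye is used following the kit instructions. Reported as mean ± SD of three independent experiments.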

[7] = target: T1, GPR1 (Homo sapiens, UniProt P46091); test: Immunofluorescence colocalization of FITC-LRH7-G5 with GPR1; format: cell-based; conditions: breast cancer cells; 1 μM FITC-labeled peptide, 2 h at RT, confocal microscopy
T1 sequence (P46091 1-355): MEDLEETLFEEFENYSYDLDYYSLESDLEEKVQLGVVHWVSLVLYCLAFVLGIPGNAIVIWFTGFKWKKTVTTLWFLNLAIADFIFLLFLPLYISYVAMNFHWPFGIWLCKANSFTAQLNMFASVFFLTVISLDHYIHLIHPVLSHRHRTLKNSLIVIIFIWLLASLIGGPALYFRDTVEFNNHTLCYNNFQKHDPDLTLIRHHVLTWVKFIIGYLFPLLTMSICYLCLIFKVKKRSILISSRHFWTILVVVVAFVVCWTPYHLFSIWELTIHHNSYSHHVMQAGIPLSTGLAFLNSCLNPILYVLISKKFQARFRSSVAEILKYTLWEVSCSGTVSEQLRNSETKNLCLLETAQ

[8] = Body weight of nude mice, HCC1937 model; format: in vivo, nude BALB/c mice; conditions: i.p. daily, 25 days, Figure S5E
In short: (§2)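 Female nude BALB/c mice, 4–6 weeks old, were randomised into five groups. Each received MDA-MB-231-tomato or HCC1937-tomato cells (7 × 106 in 100 μL PBS) s.c. into the left axilla. Serially diluted test peptide or scrambled peptide was given i.p. daily for 25 days. Body weight and tumor size were recorded every 3 days, with volume = length × width² × 0.5. IVIS imaging was done twice weekly. Tumors were weighed at sacrifice.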

[9] = Body weight of nude mice, MDA-MB-231 model; format: in vivo, nude BALB/c mice; conditions: MDA-MB-231 nude mice; i.p. daily, 25 days; Figure 5F
In short: as §2

[10] = system: MDA-MB-231 cells; test: Apoptosis by Annexin V/PI flow cytometry; format: cell-based; conditions: 24, 48 or 72 h, Annexin V-FITC/PI, Figure 3D
In short: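 MDA-MB-231 cells were grown in DMEM with 10% FBS at 37°C and 5% CO2. They were treated with serial dilutions of test peptide or scrambled peptide, then stained with FITC-Annexin V and PI for flow cytometry. Annexin V+/PI− (early) plus Annexin V+/PI+ (late) cells were scored as apoptotic. Three independent experiments, mean ± SD, one-way ANOVA.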

[11] = system: MDA-MB-231 cells; test: Colony formation assay, MDA-MB-231; format: cell-based; conditions: 1 month of treatment, Figure 3B
In short: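 MDA-MB-231-tomato cells were seeded at 1 × 10^3 cells/well in 6-well plates. They were exposed to indicated concentrations of test peptide or scrambled peptide. Fluorescent colonies were counted under a fluorescence microscope.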

[12] = system: T47D cells; test: MTT cell viability / proliferation, T47D; format: cell-based; conditions: 1 nM–100 μM, 24, 48 or 72 h, 0.04% FBS, Figure 3A
In short: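 T47D cells were maintained in RPMI with 10% FBS. Log-phase cells were seeded at 5 × 10^3 cells/well for 24 h, then starved in 0.04% FBS medium for 12 h. Serial dilutions of test peptide or scrambled peptide in 0.04% FBS medium were added for 24, 48 and 72 h before MTT read-out. Three independent experiments, mean ± SD. One-way ANOVA versus 0 μM at each time point.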

[13] = system: HEK293 pcDNA cells; test: Calcium mobilization assay, HEK293 pcDNA cells; format: cell-based; conditions: Fluo-4 NW, Figure 2D
In short: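 Stably transfected HEK293 cells carrying empty pcDNA3.0 vector (G418 resistance) served as the control line. Intracellular calcium was read with Fluo-4 NW dye following the kit protocol. Human recombinant chemerin was the agonist and test peptide the antagonist. Three independent experiments, mean ± SD.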

[14] = system: TNBC cells; test: Western blot of cell-cycle, apoptosis and invasion proteins; format: cell-based; conditions: immunoblot, Figure 4D
[15] = system: HCC1937 xenograft; test: HCC1937 xenograft in nude mice; format: in vivo, nude BALB/c mice; conditions: i.p. daily, 25 days, n=5
In short: as §2

[16] = system: GPR1; test: Phage clones binding to GPR1 by ELISA; design: species or system human; conditions: versus HEK293 pcDNA cells, Figure 2A
In short: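 A Ph.D.-7 library (diversity 2.8 × 109) was precleared, then panned for five rounds over stable GPR1-overexpressing HEK293 cells (2 × 10^5/well, seeded 24 h). Eluted clones were serially diluted and incubated with GPR1-overexpressing or empty-vector HEK293 cells. Phage ssDNA was then sequenced.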

[17] = system: MDA-MB-231 cells; test: MTT cell viability / proliferation, MDA-MB-231; format: cell-based; conditions: 1 nM–100 μM, 24, 48 or 72 h, 0.04% FBS, Figure 3A
In short: (§3)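 Log-phase cells (DMEM, 10% FBS) are seeded at 5 × 10^3 cells/well for 24 h, then starved 12 h in 0.04% FBS medium. Serially diluted test peptide or scrambled peptide is added in the same medium. Viability is read by MTT at 24, 48 and 72 h. Mean ± SD of three independent experiments; one-way ANOVA versus 0 μM at each time.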

[18] = system: HCC1937 cells; test: Transwell invasion assay, HCC1937; format: cell-based; conditions: Matrigel-coated Transwell, 48 h, Figure S4
In short: as §1

[19] = system: tumor tissue; test: Histology/IHC of tumor tissue; format: in vivo, nude BALB/c mice
In short: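 Xenograft tumors were fixed in 4% PFA overnight, paraffin-embedded and sectioned. Sections were H&E-stained (×200, ×400) or immunostained for Ki-67, PCNA and vimentin using an IHC kit (×200). Groups were test peptide- or scrambled peptide-treated mice.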

[20] = system: MDA-MB-231 cells; test: Transwell migration assay, MDA-MB-231; format: cell-based; conditions: 0.1 μM to 10 μM, 12 h, Figure 4
In short: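 Uncoated Transwell chambers were used. MDA-MB-231 cells were placed in the upper chamber in FBS-free medium with test peptide or scrambled peptide. The lower chamber held 10% FBS medium. Incubation ran 12 h at 37°C, 5% CO2. Unmigrated cells were wiped off. Migrated cells were methanol-fixed for 10 min, hematoxylin-stained for 30 min at RT, and counted by inverted microscopy. Three independent experiments, mean ± SD.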

[21] = system: HCC1937 cells; test: MTT cell viability / proliferation, HCC1937; format: cell-based; conditions: 1 nM–100 μM, 24, 48 or 72 h, 0.04% FBS, Figure 3A
In short: as §3

[22] = system: HCC1937 cells; test: Transwell migration assay, HCC1937; format: cell-based; conditions: 12 h, Figure S4
[23] = target: T1, GPR1; conditions: cited from earlier work
[24] = system: receptors CMKLR1 and GPR1; conditions: comparison of the two receptors; cited from earlier work
[25] = system: GPR1; test: cAMP assay; format: cell-based, human; conditions: 10 nM huChemerin, 10 μM forskolin, 30 min at 37°C; mean ± SD, three independent experiments
In short: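 Stable GPR1-transfected and empty-vector HEK293 cells are seeded at 5 × 10^3 cells/well for 24 h. Cells are then exposed to serial dilutions of test peptide alone, forskolin plus chemerin, or forskolin, chemerin and peptide combined. cAMP is measured with a commercial kit.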

[26] = Gi class of heterotrimeric G proteins

colocalization with GPR1 [7]: marked colocalization with GPR1
binding affinity of phage clones to GPR1 [16]: highest affinity
Substance: MPRLPPA [LRH7-G5]
tumor burden [1]: reduced the tumor burden in a dose-dependent manner
effect on invasion [2]: significantly suppressed
cell-cycle arrest [3]: arrested MDA-MB-231 cells at the G0/G1 phase boundary
cellular apoptosis in tumor (TUNEL) [4]: increase in cellular apoptosis; also recorded: induces apoptosis in tumors
effect of peptide in coculture with AKT phosphorylation activator SC-79 ([5]; cocultured with SC-79): enhanced by the AKT agonist
effect of peptide in coculture with PI3K inhibitor wortmannin ([5]; cocultured with wortmannin): weakened by the PI3K inhibitor
phosphorylation of AKT ([5]; immunoblot): significantly decreased
phosphorylation of ERK ([5]; immunoblot): significantly decreased
effect on chemerin-induced calcium mobilization [6]: significantly decreased chemerin-induced calcium mobilization
body weight [8]: did not affect body weight
mean body weight [9]: did not change significantly
induction of apoptosis [10]: induced their apoptosis
effect on colony formation [11]: validated by colony formation assays
effect on cell growth (MTT) [12]: little effect
effect on calcium mobilization in HEK293 pcDNA cells [13]: did not affect
Bcl-2 level ([14]; apoptosis regulator): decreased
Stat3 level ([14]; apoptosis regulator): decreased
cyclin D level ([14]; cell-cycle-related protein): decreased
MMP-2 level ([14]; invasion-related): decreased
MMP-9 level ([14]; invasion-related): decreased
N-cadherin level ([14]; invasion-related): decreased
Snail level ([14]; invasion-related): decreased
vimentin level ([14]; invasion-related): decreased
tumor volume ([15]; compared with control group): markedly decreased
tumor weight ([15]; compared with control group): markedly decreased
tumor growth ([15]; dose-dependent, bioluminescence): substantially suppressed tumor growth
tumor burden [15]: reduced the tumor burden in a dose-dependent manner
effect on cell growth (MTT) [17]: significantly suppressed cell growth in a dose-dependent manner
effect on invasion [18]: significantly suppressed
tumor necrosis (H&E) ([19]; H&E staining, Figure 6A): exhibited cellular necrosis
tumor cell growth (Ki-67, PCNA, vimentin staining) ([19]; IHC staining of Ki-67, PCNA, and vimentin, Figure 6B): decreased cell growth
effect on migration [20]: significantly suppressed; also recorded: decreased migration
effect on cell growth (MTT) [21]: significantly suppressed cell growth in a dose-dependent manner
effect on migration [22]: significantly suppressed

Substance: chemerin: human recombinant chemerin, R&D Systems; chemokine-like adipokine, GPR1 ligand
cAMP accumulation on GPR1 activation [23, 26]: inhibition of cyclic adenosine monophosphate (cAMP) accumulation
p42-p44 MAP kinases phosphorylation on GPR1 activation [23, 26]: phosphorylation of the p42-p44 MAP kinases
intracellular calcium release on GPR1 activation [23]: intracellular calcium release
binding affinities for CMKLR1 and GPR1 [24]: similar
effect on forskolin-induced cAMP release [25]: suppressed forskolin-induced cAMP release
